From PubChem BioAssay
In the library only some 1.3% were active in any assay of this set; here they are far more common.
Arr AP2 block: inhibitors of beta-arrestin/AP2 binding, primary screen, biochemical, GPCR trafficking, flow cytometry; FITC-arrestin peptide / GST-AP2 beads; AP2 beta2 appendage carries R879A mutation; inhibition, % at 10 µM; 340,000 compounds, 0.31% hits; AID 504490, 2011;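 active = inhibition above a set limit, near 3 SD of compounds lacking own fluorescence, cut at about 54% in these data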;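 note: plate controls were DMSO wells for no effect and 5 µM unlabelled arrestin peptide for full effect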
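System: GST-AP2 R879A bound to glutathione beads, E. coli-expressed. Also added: 50 nM FITC-arrestin peptide. Schedule: compound with beads 12 min RT, then probe 1 h RT. Signal: bead flow cytometry, FITC channel. Read-out basis: percent response.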
PLCg1 inh: PLC-gamma1 enzyme inhibitors, primary screen, biochemical, fluorescence, purified enzyme. 1-phosphatidylinositol 4,5-bisphosphate phosphodiesterase gamma-1 (Homo sapiens), P19174. fluorogenic substrate. inhibition, % at 12.2 µM. 370,000 compounds, 0.84% hits; in the data active = inhibition above about 9.5%
NTR1 agonist: agonists of human NTR1, primary screen, imaging, U2OS cells, beta-arrestin-GFP, high content | activation, % at 20 µM | NTR1-U2OS beta-arrestin-GFP spot imaging, agonist mode | 330,000 compounds, 0.17% hits | AID 493036, 2011;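 active = activation at or above 40% of the spot to cytoplasm intensity ratio, with at least 20 cells analyzed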;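 note: 0% = DMSO without peptide and 100% = 100 nM NTR1 peptide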
Target sequence (P30989 whole entry, looked up): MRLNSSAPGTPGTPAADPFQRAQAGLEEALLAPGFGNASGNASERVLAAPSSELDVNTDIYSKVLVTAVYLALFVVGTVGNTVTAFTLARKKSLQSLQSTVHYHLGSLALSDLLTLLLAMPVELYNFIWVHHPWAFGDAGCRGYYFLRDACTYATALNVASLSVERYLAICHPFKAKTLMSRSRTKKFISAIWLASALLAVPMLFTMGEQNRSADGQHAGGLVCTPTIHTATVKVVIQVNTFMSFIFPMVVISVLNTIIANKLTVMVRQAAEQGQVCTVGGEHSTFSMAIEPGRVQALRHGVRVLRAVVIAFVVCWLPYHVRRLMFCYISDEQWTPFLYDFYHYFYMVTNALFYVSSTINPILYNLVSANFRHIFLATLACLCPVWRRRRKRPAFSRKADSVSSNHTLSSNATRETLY
PLC-beta3 inh: human PLC-beta3 inhibitors, primary screen, biochemical, fluorescence. 1-phosphatidylinositol 4,5-bisphosphate phosphodiesterase beta-3 (Homo sapiens), Q01970. Purified PLC-beta3, fluorogenic substrate. inhibition, % at 12.2 µM. 370,000 compounds, 0.18% hits. AID 720704, 2013; in the data active = inhibition above about 11%;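 note: 0% = median of compound wells on plate and 100% = full blocker control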
Arr-AP2 CP1: inhibitors of arrestin peptide binding to AP2, confirmation, biochemical, cherry pick 1, flow cytometry beads; 1,300 compounds, 2% hits; GST-AP2 beads, FITC arrestin peptide binding; GST-fused beta2-adaptin appendage, R879A mutant; inhibition, % at 10 µM; shares compounds with Arr AP2 block;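 active = inhibition above a set limit, roughly 3 SD of non-fluorescent compound noise, cut at about 38% in these data; inactive = inhibition at or below that limit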;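 note: loss of bead fluorescence from 50 nM FITC arrestin peptide bound to appendage; 0% = negative control wells and 100% = excess unlabelled arrestin peptide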
GST-FITC bead: GST-fluorescein capture on glutathione beads, confirmation, artefact control for arrestin-AP2 inhibitor project, biochemical, cherry pick 1, flow cytometry; AID 588338, 2011; GST-fluorescein binding to GSH beads, fluorescence, counter-screen; 1,300 compounds, 2% hits; inhibition, % at 10 µM; shares compounds with Arr AP2 block;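 active = inhibition above 50%, about 3 SD of the inhibition seen with non-fluorescent compounds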;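 note: fluorescein maleimide labelled GST captured on 4 micron glutathione beads; higher means more loss of bead fluorescence from quenching or blocked binding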
* = called active by the depositor; . = not tested or not shown.

SMILES | Arr AP2 block | PLCg1 inh | NTR1 agonist | PLC-beta3 inh | Arr-AP2 CP1 | GST-FITC bead
CCOc1ccc(S(=O)(=O)N2CCN(C)CC2)cc1NC(=O)c1ccccc1F | 1.9 | 2.5 | 2.4 | -4.5 | . | .
CCOC(=O)C1=C(COC(=O)Cc2ccc(Br)cc2)NC(=O)NC1C (stereo not drawn) | 3.0 | -1.4 | 0.7 | -5.6 | 12.3 | -5.5
CCCCOCCCNC(=O)C[C@H]1C[C@@]2(C(=O)OC)C(=C[C@H](COCc3ccccc3)O[C@@H]2C)N(CCc2ccc(OC)c(OC)c2)C1=O | . | -0.8 | . | 4.0 | . | .
Cc1ccc(S(=O)(=O)N2CCC(C(=O)N3CCC[C@H]3C(=O)NCC(C)C)CC2)cc1 | 33.6 | 2.8 | 2.1 | -2.2 | . | .
CCOc1ccc(NS(=O)(=O)c2cccc(C(=O)NCC3(N(C)C)CCCCC3)c2)cc1 | -4.7 | 6.9 | 0.1 | 0.7 | 5.3 | -12.3
Cc1onc(-c2ccccc2)c1C(=O)NC(=S)NNC(=O)c1ccncc1 | -2.4 | -5.8 | -1.6 | -6.0 | . | .
CCOC(=O)C1=C(COC(=O)CCc2ccccc2)NC(=O)NC1C (stereo not drawn) | 3.0 | 5.0 | 0.4 | -6.1 | -6.7 | -2.4
CCN(CC(=O)Nc1ccc(OC)cc1)C(=O)CCS(=O)(=O)c1ccc(C)cc1 | 0.8 | 2.6 | 0.1 | 5.0 | . | .
COc1ccc(-c2noc(CN(C(=O)c3ccc4c(c3)OCO4)C(C)C)n2)cc1OC | 59.7* | -0.7 | -0.1 | -2.6 | -9.0 | -9.7
CC1=NN(c2ccccc2)C(=O)/C1=C\c1cn(-c2ccccc2)nc1C | 6.5 | -1.7 | 6.7 | -2.1 | . | .
CC1(c2ccccc2)CC(C)(C)N2C(=O)C3(C(C#N)=C(N)Oc4cc(O)ccc43)c3cccc1c32 (stereo not drawn) | 38.7 | -1.2 | 36.7 | 1.4 | . | .
COC(=O)c1ccc(CN2CCC(Oc3cccc(C(=O)N4CCOCC4)c3)CC2)cc1 | 70.1* | -1.7 | -0.8 | -8.7 | 2.6 | -4.5
Cc1cc2nc3ccc(N(C)C)cc3nc2cc1N | 64.3* | -21.0 | -2.4 | -29.0 | 44.3* | 20.8
COC(=O)[C@]12C[C@H](CC(=O)NCc3ccccc3)C(=O)N(CCC3=CCCCC3)C1=C[C@H](COCc1ccccc1)O[C@@H]2C | . | 2.1 | . | -0.6 | . | .
Cc1c(C(=O)NC(C)c2ccccn2)oc2c(Cl)cccc12 (stereo not drawn) | 73.7* | 0.2 | 0.4 | -1.4 | -10.8 | -9.9
O=C(/C=C/c1ccccc1[N+](=O)[O-])NCCCN1CCCC1=O | 56.6* | -0.7 | 0.4 | -6.6 | -0.1 | -6.7
CCOC(=O)C1CCN(c2cc3c(cc2NC(=O)c2ccccc2F)n(C)c(=O)n3C)CC1 | 34.5 | -96.8 | 2.9 | -161.9 | -9.9 | 5.5
CCOC(=O)c1ccccc1NC(=O)c1nc2nccc(C)n2n1 | 98.5* | 4.3 | 0.4 | 0.5 | -16.4 | 1.3
Nc1ncc(Br)cc1S(=O)(=O)Nc1ccccc1F | 58.4* | -0.7 | 0.6 | -4.9 | 2.7 | -10.7
COc1cc2c(cc1NC(=O)CSc1ccc(Cl)cc1)oc1ccccc12 | 0.1 | 0.5 | 3.5 | 0.8 | -9.2 | 10.0
COc1ccc(Cl)cc1NC(=O)COC(=O)C1CC(=O)N(Cc2ccccc2)C1 (stereo not drawn) | 57.8* | 0.8 | 0.1 | -5.1 | 5.0 | 0.7
O=C(N/N=C/c1cccc([N+](=O)[O-])c1)c1ccc(Br)cc1 | 6.5 | -3.4 | 0.1 | -6.3 | . | .
CN(C)c1ncc(C2=C(Cl)C(=O)C(N3CCCC3)=C(Cl)C2=O)s1 | 88.2* | -84.2 | 0.6 | -114.6 | 77.1* | 27.0
O=C(O)c1cccc(NC(=O)c2cc(NC(=O)c3ccccc3)cc(NC(=O)c3ccccc3)c2)c1 | -44.2 | 0.8 | 0.6 | -8.9 | . | .
CCOCC(=O)Nc1ccc2c(c1)N(S(=O)(=O)c1cccs1)CCC2 | 55.8* | -0.2 | 1.3 | -1.2 | -1.9 | -9.4
SMILES | Arr AP2 block | PLCg1 inh | NTR1 agonist | PLC-beta3 inh | Arr-AP2 CP1 | GST-FITC bead
OC(c1ccccc1)(c1ccccc1)C1CCN(CCCNc2cccc(Br)c2)CC1 | . | 5.4 | . | 3.1 | . | .
COc1cc2c(cc1NC(=O)CN(C)Cc1cccc(OC)c1OC)oc1ccccc12 | -7.0 | 3.1 | 4.7 | 1.5 | -1.5 | 1.0
COC(=O)[C@]12C[C@H](CC(=O)NCC3CCCCC3)C(=O)N(CCC3=CCCCC3)C1=C[C@H](C1CCCC1)O[C@@H]2C | . | -0.9 | . | 0.6 | . | .
COc1cccc(/C=N/NC(N)=S)c1OCc1ccccc1Cl | 1.3 | -8.4 | 2.7 | -11.5 | . | .
CCOc1ncccc1C(=O)Nc1cccc(S(=O)(=O)N2CCCCC2)c1 | 19.2 | 2.5 | -0.9 | -7.0 | -4.5 | -1.2
COc1cccc(C(=O)NCCN2C(=O)S/C(=C/c3cccs3)C2=O)c1OC | -14.6 | -0.3 | 0.3 | -7.0 | . | .
